Laboratory results: ChEMBL document CHEMBL1123290, “Synthesis, antimalarial activity, and quantitative structure-activity relationships of tebuquine and a series of related 5-[(7-chloro-4-quinolinyl)amino]-3-[(alkylamino)methyl] [1,1'-biphenyl]-2-ols and N omega-oxides” (1986)

How the values were obtained:
Format in all cases: functional
[1] = system: Plasmodium berghei; experiment: Antimalarial activity as 60-day survivors in infected mice (Mus musculus) after single 320mg/kg subcutaneous dose 72 hr post infection
In short: (§1)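 Mice were infected with a normal drug-sensitive Plasmodium berghei strain. At 72 h postinfection each received one subcutaneous dose of compound dissolved or suspended in peanut oil, in five-mouse groups per dose. The read-out was the number of mice alive at 60 days postinfection, which were scored as cured.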

[2] = system: Plasmodium berghei; experiment: Change in mean survival time for control (average 6.2 days) versus treated mice (Mus musculus) after 40 mg/kg subcutaneous dose
[3] = system: Plasmodium berghei; experiment: Change in mean survival time of Plasmodium berghei infected mice (Mus musculus) after […] subcutaneous dose
[4] = system: Plasmodium berghei; experiment: (§2) Change in mean survival time for control (average 6.2 days) versus treated mice (Mus musculus) 72 hrs after […] subcutaneous dose
[5] = system: Plasmodium berghei; experiment: Antimalarial activity as 60-day survivors in Plasmodium berghei infected mice (Mus musculus) after single 160mg/kg subcutaneous dose 72 hr post infection; in short: as §1
[6] = system: Plasmodium berghei; experiment: Antimalarial activity in primary screen
[7] = system: Mus musculus; experiment: Antimalarial activity, administered as a single subcutaneous dose of 640 mg/kg, 72 hrs post infection measured as number of mice (Mus musculus) surviving at 60 days post infection; in short: as §1
[8] = system: Plasmodium berghei; experiment: Change in mean survival time of Plasmodium berghei infected mice (Mus musculus) on 1.25 mg/kg subcutaneous dose
[9] = system: Plasmodium berghei; experiment: Change in mean survival time in control (average 6.2 days) versus treated mice (Mus musculus) after 80 mg/kg subcutaneous dose
[10] = system: Plasmodium berghei; experiment: Change in mean survival time of Plasmodium berghei infected mice (Mus musculus) after 5 mg/kg subcutaneous dose
[11] = system: Plasmodium berghei; experiment: Change in mean survival time for control (average 6.2 days) versus treated mice (Mus musculus) after 20 mg/kg subcutaneous dose
[12] = system: Plasmodium berghei; experiment: Difference in mean survival time of Plasmodium berghei infected mice (Mus musculus) after 10 mg/kg subcutaneous dose
[13] = system: Mus musculus; experiment: Antimalarial activity, administered as a single subcutaneous dose of 80 mg/kg, 72 hrs post infection measured as number of mice (Mus musculus) surviving at 60 days post infection; in short: as §1
[14] = system: Plasmodium berghei; experiment: Change in mean survival time for control (average 6.2 days) versus treated mice (Mus musculus) after 160 mg/kg subcutaneous dose
[15] = system: Plasmodium berghei; experiment: Change in mean survival time for control (average 6.2 days) versus treated mice (Mus musculus) after 320 mg/kg subcutaneous dose
[16] = system: Mus musculus; experiment: Antimalarial activity, administered as a single subcutaneous dose of 40 mg/kg, 72 hrs post infection measured as number of mice (Mus musculus) surviving at 60 days post infection; in short: as §1
[17] = system: Plasmodium berghei; experiment: as §2; remark: listed apart in the source

| SMILES | No. of mice cured [1] | Delta MST [2] | Delta MST [3] | Delta MST [4] | No. of mice cured [5] | ED30 [6] | No. of mice cured [7] | Delta MST [8] | Delta MST [9] | Delta MST [10] | Delta MST [11] | Delta MST [12] | No. of mice cured [13] | Delta MST [14] | Delta MST [15] | No. of mice cured [16] | Delta MST [17] |
| --- | --- | --- | --- | --- | --- | --- | --- | --- | --- | --- | --- | --- | --- | --- | --- | --- | --- |
| CCN(CC)Cc1cc(Nc2cc[n+]([O-])c3cc(Cl)ccc23)cc(-c2ccc(SC)cc2)c1O | 4 | 10.3 days | 0.5 days | 27.3 days | 1 | 158 mg/kg | 2 | 0.1 days | 9.4 days | 1.5 days | 6.5 days | 2.1 days | 1 | 19.9 days | 18.6 days | – | – |
| CCN(CC)Cc1cc(Nc2cc[n+]([O-])c3cc(Cl)ccc23)cc(-c2ccc(Cl)c(Cl)c2)c1O | 5 | 21.2 days | -0.1 days | – | 2 | 36.6 mg/kg | 5 | -0.1 days | 25.7 days | 0.7 days | 12 days | 5.9 days | 2 | 29.1 days | – | 1 | – |
| CCN(CC)Cc1cc(Nc2cc[n+]([O-])c3cc(Cl)ccc23)cc(-c2ccccc2F)c1O | 2 | 17.1 days | -0.1 days | 35.6 days | 3 | 48.4 mg/kg | 4 | -0.1 days | 15.6 days | 1.5 days | 12.2 days | 6.1 days | – | 20.1 days | 31.9 days | 1 | – |
| CCN(CC)Cc1cc(Nc2cc[n+]([O-])c3cc(Cl)ccc23)cc(-c2ccccc2)c1O | 3 | 29.6 days | 0.3 days | 23.9 days | 5 | 26.3 mg/kg | 3 | 0.3 days | 19.9 days | 5.1 days | 17.4 days | 7.7 days | 2 | – | 24.9 days | – | – |
| CCN(CC)Cc1cc(Nc2cc[n+]([O-])c3cc(Cl)ccc23)cc(-c2ccccc2Cl)c1O | 3 | 25.8 days | -0.2 days | – | 3 | 27.4 mg/kg | 5 | -0.2 days | 34.9 days | 6.4 days | 19.2 days | 8 days | 2 | 33.4 days | 41.9 days | 1 | – |
| CCN(CC)Cc1cc(Nc2cc[n+]([O-])c3cc(Cl)ccc23)cc(-c2ccc(F)cc2)c1O | 4 | 21.7 days | 2.1 days | 15 days | 5 | 19.7 mg/kg | – | 0.5 days | 23.6 days | 5.1 days | 14.1 days | 10.5 days | 4 | – | 8.6 days | 2 | – |
| CCN(CC)Cc1cc(Nc2cc[n+]([O-])c3cc(Cl)ccc23)cc(-c2cccc(Cl)c2)c1O | 4 | 25.9 days | 0.7 days | 16.4 days | 4 | 27.4 mg/kg | 3 | 0.3 days | 25.6 days | 2.1 days | 16.5 days | 9.7 days | 2 | 28.9 days | 21.9 days | 2 | – |
| CC(C)(C)NCc1cc(Nc2cc[n+]([O-])c3cc(Cl)ccc23)cc(-c2ccc(Cl)c(Cl)c2)c1O | 3 | 8.9 days | -0.1 days | – | 1 | – | 2 | -0.3 days | 23.2 days | 0.5 days | 5.9 days | 2.9 days | 1 | 25.9 days | 25.9 days | – | – |
| CCCCN(CCCC)Cc1cc(Nc2cc[n+]([O-])c3cc(Cl)ccc23)cc(-c2ccc(Cl)cc2)c1O | – | 2.2 days | -0.2 days | 31.7 days | – | – | 1 | 0.4 days | 8 days | 0.4 days | 3.2 days | -0.2 days | – | 12 | 21.2 days | – | 0.4 days |
